Screens deposited in PubChem by several laboratories.
An excerpt weighted towards active compounds, which were near 2.5% of everything screened.
dFosB act – activators of mouse delta FosB homodimer | activation, % at 25 µM | purified delta FosB, TAMRA-CDK5 oligo fluorescence polarization; percent of positive-control signal above neutral wells | 340,000 compounds, 0.99% hits;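 active = mean activation above about 17%, with every replicate also reaching it, limit read from the data, passing the limit was not always enough; inconclusive = only one of the two conditions met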
Target sequence (P13346 whole entry, looked up): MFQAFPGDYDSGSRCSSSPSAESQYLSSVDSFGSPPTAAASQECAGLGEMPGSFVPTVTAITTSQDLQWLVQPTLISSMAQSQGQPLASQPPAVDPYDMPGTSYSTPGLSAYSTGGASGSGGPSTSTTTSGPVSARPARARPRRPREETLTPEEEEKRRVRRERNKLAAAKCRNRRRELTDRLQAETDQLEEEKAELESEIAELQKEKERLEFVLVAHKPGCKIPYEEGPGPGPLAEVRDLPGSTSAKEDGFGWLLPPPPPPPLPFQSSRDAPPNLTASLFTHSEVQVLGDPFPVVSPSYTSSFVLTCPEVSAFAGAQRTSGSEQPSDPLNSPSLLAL
m5-HT2A agonist – mouse HTR2A agonism via beta-arrestin recruitment; P35363; CHO-K1 mHTR2A beta-arrestin complementation, luminescence; percent of 30 µM serotonin response; activation, % at 7.6 µM; 360,000 compounds, 0.66% hits;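 active = activation above a run cutoff, the mean activation of all tested compounds plus 3 SD, cut at about 14% in these data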;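 also: 0% = plate median of compound wells and 100% = 30 µM serotonin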
IMP-1 inhibitor – inhibitors of Pseudomonas aeruginosa IMP-1 metallo-beta-lactamase. purified IMP-1, nitrocefin hydrolysis, epi-absorbance fluorescence. 290,000 compounds, 0.45% hits. inhibition, % at 5.6 µM. AID 1556;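 active = inhibition above the mean plus 3 SD of all compounds in the same screening run, cut at about 4.5% in these data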;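 also: 0% = IMP-1 with DMSO and 100% = DMSO wells lacking enzyme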
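system = purified recombinant IMP-1 beta-lactamase | amount = 0.2 nM IMP-1, as dispensed | medium = HEPES buffer pH 7.1 with ZnSO4 and Brij 35 | times = 25 °C, 15 min preincubation, 25 min reaction | detection = plate fluorescence quenching by hydrolysis product, ex 480/em 530 nm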
VIM-2 inh – blocks Pseudomonas aeruginosa VIM-2 metallo-beta-lactamase; purified VIM-2, nitrocefin hydrolysis, epi-absorbance fluorescence; 290,000 compounds, 0.89% hits; inhibition, % at 5.6 µM;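 active = inhibition above the mean of all tested compounds plus 3 SD, cutoff set per screening run, cut at about 7.5% in these data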;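 also: red hydrolysis product quenches plate fluorescence so inhibitors raise well fluorescence; 0% = enzyme with DMSO and 100% = DMSO without enzyme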
Numbers without * were called inactive; u = inconclusive; x = no result given.

SMILES	dFosB act	m5-HT2A agonist	IMP-1 inhibitor	VIM-2 inh
CCOC(=O)C1(C)CCN1C(=O)c1ccc(C)cc1 (stereo not drawn)	x	-5.1	x	x
CCOC(=O)c1cnc(SCc2nc(N)nc(Nc3ccc(C)cc3)n2)nc1N	48.1*	-1.2	-3.6	-9.0
NC(=O)c1cc([N+](=O)[O-])ccc1NCc1cnccn1	0.4	1.4	x	x
CCN1CCN(c2nc(Nc3ccc(NC(C)=O)cc3)nc(Nc3ccc(NC(C)=O)cc3)n2)CC1	72.9*	-1.4	-2.9	-0.2
COc1ccc(NC(=O)c2cccc([N+](=O)[O-])c2)cc1	3.4	0.7	-2.0	-6.0
CCOc1cccc(C(=O)N/N=C/c2coc3ccccc3c2=O)c1	-14.1	3.7	5.5*	-5.5
CN1C(=CC=C2C=C(I)C(=O)C(I)=C2)C(C)(C)c2ccccc21	175.4*	2.8	0.7	-0.8
COc1cccc(/C=N\NC(=O)c2ccc(Cn3cc(Br)c([N+](=O)[O-])n3)o2)c1O	23.6*	-1.0	-1.9	-7.0
CCC(C)(C)n1nnnc1C(c1ccccc1F)N1CCN(C(=O)c2ccco2)CC1 (stereo not drawn)	-3.3	-2.7	0.8	1.6
Cc1ccc([C@H]2C[C@H](n3cc(C4CC4)nn3)[C@@H](O)CN2Cc2cccs2)cc1	x	-4.5	x	x
COc1ccc(Cl)cc1Nc1nc(-c2sc(NC(=O)C(C)(C)C)nc2C)cs1	-7.3	0.4	18.2*	-0.5
COCCCn1c(=O)c2sccc2n2c(CCCC(=O)N3CCN(c4ccccn4)CC3)nnc12	-1.6	-3.6	-3.2	5.8
C=C(C)c1cccc(C(C)(C)NC(=O)NCc2ccc(OC)c(OC)c2)c1	-3.8	24.0*	-3.0	-1.1
Cc1ccnc(N/C=C(/NC(=O)c2ccccc2)C(=O)N/N=C\c2ccc(Cl)cc2)n1	18.5*	-1.1	0.5	1.5
Fc1ccccc1/C=N/Nc1nc(-c2ccccn2)nc2ccccc12	x	x	-3.8	-2.9
CCN(CC)CCNc1nc(SC)nc2sc3c(c12)CCN(C)C3	-3.1	-6.3	-0.2	10.6*
C=C(C)c1cccc(C(C)(C)NC(=O)NCc2ccc(OC)cc2)c1	1.9	6.1	-2.4	-2.6
CCN1CCN(CC(=O)Nc2ccccc2)C(=O)C1=O	-0.5	10.6	4.6*	4.7
O=C(O)CC/C(=C\c1ccc2c(c1)OCO2)c1nc2ccccc2s1	-7.0	-1.5	-3.8	11.0*
CCC1CCCCN1CCCNC(=O)C1CCC(=O)N1Cc1ccc(C)cc1 (stereo not drawn)	16.2*	-2.2	-0.9	-1.2
Cc1ccc(S(=O)(=O)N(C)C(C)CCc2ccco2)cc1 (stereo not drawn)	-4.1	-0.8	x	x
COc1cccc(C#CC2=CC(=O)C[C@H](c3ccc(F)cc3)C2)c1	x	-0.6	x	x
CCOC(=O)c1ccc(NC(=O)CSc2nnc(CNC(=O)c3ccccc3F)o2)cc1	-1.9	2.4	-4.6	-2.6
O=C(Nc1ccccn1)NC1CCCCC1	2.0	-2.3	4.7*	1.2
CC(=O)Nc1ccc(NC(=O)CSc2nc3nc(-c4cccs4)cc(C(F)(F)F)c3c(=O)[nH]2)cc1	-10.7	2.8	-3.0	-1.5
SMILES	dFosB act	m5-HT2A agonist	IMP-1 inhibitor	VIM-2 inh
Cc1cc(C)n(CC(=O)n2c3c(c4ccccc42)CCCC3)n1	13.8	-2.5	-0.6	10.3*
C=CCc1ccccc1OCC(O)CN1CCN(CCN2C(=O)c3cccc4cccc(c34)C2=O)CC1 (stereo not drawn)	47.1*	-6.5	-2.2	1.8
Cc1ccc(F)cc1C(=O)N1CCCC(c2cc(C(=O)Nc3ccccc3Cl)no2)C1 (stereo not drawn)	x	-4.0	x	x
NCCNC(=O)c1c(O)c2cccc3c2n(c1=O)CCC3	-7.1	6.6	0.1	11.7*
COc1cccc(/C=N/Nc2nc(Nc3ccc([N+](=O)[O-])cc3)nc(N3CCCC3)n2)c1O	66.9*	-10.3	-0.2	-4.7
CN1CCC/C1=C/C=C1\SC(=S)NC1=O	2.6	1.1	-2.4	2.5
CCOC(=O)C1=CN(Cc2ccco2)S(=O)(=O)N(C)C1c1ccc(F)c(Cl)c1 (stereo not drawn)	-13.9	-4.2	x	x
Cc1ccc(F)c(S(=O)(=O)NC(=O)C2(C)CCN2C(=O)c2sccc2C)c1 (stereo not drawn)	x	1.3	x	x
Cc1ccc(CC2C(=O)N(c3cc(Cl)ccn3)C(=O)C2C)cc1 (stereo not drawn)	-4.5	0.8	13.4*	-0.3
Cc1cccc(-n2c(C)cc(/C=C3\C(=N)N4N=C(CC(C)C)SC4=NC3=O)c2C)c1	-7.9	1.6	-3.2	-1.9
CCCCN1C(=O)C(CC(=O)NCCc2ccccn2)CC(C(=O)N2CCOCC2)=C1C (stereo not drawn)	x	-0.3	x	x
COCCNC(=O)C(Cc1c[nH]c2ccccc12)NC(=O)OCc1ccccc1 (stereo not drawn)	-5.6	-0.6	-0.6	-0.6
CC1=CCC(C(=O)O)C(C(=O)NC2CCCCC2)C1 (stereo not drawn)	-10.5	2.7	32.0*	-1.3
C=CC[C@@H](CC(=O)N[C@H](CO)Cc1ccccc1)C(=O)N[C@H](COC(=O)[C@@H](CC=C)CC(=O)OC(C)(C)C)Cc1ccccc1	3.8	-3.5	x	x
COc1cccc2sc3ccc(NCc4ccc5c(c4)OCO5)cc3c(=O)c12	1.5	2.8	-2.0	9.2*
NC(=O)CC[C@H](NC(=O)c1ccc(F)cc1)C(=O)N1CCN(Cc2ccc3c(c2)OCO3)CC1	-0.5	-2.8	x	x
COC(=O)CCC(=O)N1CCC(Oc2cccc(C(=O)NCc3ccccn3)c2)CC1	x	-5.4	x	x
O=C(NCCCn1ccnc1)C(=O)NCC1OCCCN1S(=O)(=O)c1ccccc1 (stereo not drawn)	4.5	1.6	10.0*	-1.0
CCOc1ccc(C(C)=O)cc1Cn1nc(C(=O)O)c2ccccc2c1=O	-6.2	-5.0	-2.9	9.8*
COc1ccc(-c2[nH][nH]c(=O)c2NC(=O)c2ccc(C)cc2)cc1	x	-4.2	x	x
Cc1nc2sc3c(=O)[nH]nnc3c2c(C)c1Br	-21.7	-1.4	0.4	11.0*
O=C(Cn1c2ccccc2c(=O)c2cc([N+](=O)[O-])ccc21)Nc1ccccc1Cl	62.8*	-0.9	-2.8	-0.4
Cc1cc(OC(C)C(=O)NCCCN2CCOCC2)c2c(C)c(C)c(=O)oc2c1 (stereo not drawn)	-9.7	-3.3	-1.6	5.4
CCOc1ncccc1C(=O)Nc1nc(SC)ns1	-19.2	1.1	-1.4	1.6
COc1ccc(NC(=O)NNC(=O)COc2ccc3cc(Br)ccc3c2)c(OC)c1	82.2*	7.0	-4.5	-1.1
SMILES	dFosB act	m5-HT2A agonist	IMP-1 inhibitor	VIM-2 inh
CCN(CC)CCNc1ccc(CO)c2oc3cc(Cl)ccc3c(=O)c12	x	-10.7	x	x
O=C1CCc2cc(S(=O)(=O)Nc3cccc(Cl)c3)ccc2N1	x	-2.1	x	x
CCCN1Cc2cccc(C(=O)Nc3ccc(OC)c(OC)c3)c2C1=O	-6.5	9.9	x	x
Cc1cc(C)n2nc(C(=O)N/N=C/c3ccco3)nc2n1	-9.4	-5.3	-2.9	-2.3
CCOC(=O)c1oc2ccc(Br)cc2c1NC(=O)CN1CCN(C)CC1	-8.8	1.5	4.0	9.8*
NC(CSS(=O)(=O)O)=NCCC12CC3CC(CC(O)(C3)C1)C2	0.1	5.9	5.4*	0.3
